Laboratory results taken from paper PMC11208914 (Biochemistry and Biophysics Reports, 2024).
“Also recorded” adds a separate entry of the source. Read-outs that look alike come from different tables or passages of the source.

Tests used:
HeLa cells = assay: CellTiter-Glo cell viability test, HeLa cells; format: cell-based
Outline: (§1)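 HMC3 or HeLa cells were grown in DMEM with L-glutamine, 10 % FCS and 1 % penicillin/streptomycin, then seeded at 10^4 cells/well. Peptide in ½ dilutions (100 to 1.5 μg/ml) was added for 2 h at 37 °C and 5 % CO2. Medium was then replaced with DMEM/10 % FCS for 24 h, with untreated cells as control. ATP was read by CellTiter-Glo luminescence, in triplicate.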

HMC3 cells = assay: CellTiter-Glo cell viability test, HMC3 cells; format: cell-based; conditions: Fig. 2; for cytotoxic effect on HMC3 cells at 100 μg/ml: about 100 μg/ml
Outline: as §1

ZIKV PF13 = format: cell-based, Zika virus; conditions: FACS; for reduction in infection: virus treated before infection of HMC3 cells
Outline: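 HMC3 cells were seeded at 4.10^4 cells/well the day before. ZIKV PF13 (MOI 1.5) was preincubated with ½ dilutions of peptide (50 to 3 μg/ml) for 1 h at 37 °C, then added to cells for 1.5 h at 37 °C before medium replacement; duplicates. Trypsinized cells were fixed and permeabilized (30 min, 4 °C), stained with 4G2 anti-envelope antibody (1/500) and Alexa488 secondary (1/1000), then analysed by flow cytometry.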

Sequence | cytotoxicity to HeLa cells (HeLa cells; even at high concentrations, Fig. 3) | cytotoxic effect on HMC3 cells at 100 μg/ml (HMC3 cells) | effect on ZIKV PF13 infection (ZIKV PF13; non-cytotoxic concentrations 50 to 3 μg/ml, HMC3 cells) | viability of HeLa cells at 100 μg/ml (HeLa cells) | concentration at which the peptide exhibits cytotoxicity to HeLa cells (HeLa cells; Fig. 3) | concentration at which the peptide remained non-toxic to HMC3 cells (HMC3 cells) | reduction in infection (ZIKV PF13; 3 μg/ml) | reduction in infection (ZIKV PF13; 6.25 μg/ml)
GLKKKIKEVGKEAAKAAAKAAGKAALGAVSEAV [K3K4B2] | non-cytotoxic; also recorded: did not exhibit any toxic effects | no cytotoxic effects | increased the infection |  |  |  |  | 
ALWKTLLKKVLKAAAKAALKAVLVGANA [K4K20S4] |  | exhibited cytotoxicity |  | approximately 1% | around 25 μg/ml | about 12.5 μg/ml | Approximately 90% | 
ALWKTLLKKVLKAAAKAALKAVLVGAKA [K4K20K27S4] |  | exhibited cytotoxicity |  | 18% | 50 µg/mL | about 12.5 μg/ml |  | Approximately 90%
